# Experimental data as given in ChEMBL document CHEMBL3259745, “Identification of trisubstituted-pyrazol carboxamide analogs as novel and potent antagonists of farnesoid X receptor” (Bioorg Med Chem, 2014).
# The source made the active and inactive calls. The rule behind the calls is not given here.
# Key:
# [1] = target: T1, Bile acid receptor (Homo sapiens) (UniProt Q96RI1); assay: Agonist activity at FXR (unknown origin) expressed in HEK293T cells after 16 hrs by beta-lactamase reporter gene assay relative to control; assay type: cell-based; conditions: HEK-293T
# T1 sequence (whole entry): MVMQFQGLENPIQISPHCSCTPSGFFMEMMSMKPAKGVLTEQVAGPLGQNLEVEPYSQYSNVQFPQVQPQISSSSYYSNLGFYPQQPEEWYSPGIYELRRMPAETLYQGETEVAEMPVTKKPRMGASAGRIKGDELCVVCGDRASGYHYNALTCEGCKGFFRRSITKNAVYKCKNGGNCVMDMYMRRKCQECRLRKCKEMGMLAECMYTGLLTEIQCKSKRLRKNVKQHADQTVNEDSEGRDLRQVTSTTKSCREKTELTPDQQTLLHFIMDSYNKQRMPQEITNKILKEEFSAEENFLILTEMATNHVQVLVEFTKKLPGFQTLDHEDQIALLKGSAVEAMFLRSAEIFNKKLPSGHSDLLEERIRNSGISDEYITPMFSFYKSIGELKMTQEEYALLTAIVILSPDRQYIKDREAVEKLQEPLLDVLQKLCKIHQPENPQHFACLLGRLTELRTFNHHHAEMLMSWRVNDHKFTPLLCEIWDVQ
# [2] = target: T1, Bile acid receptor (Homo sapiens); assay: Ratio of E16 IC50 to compound IC50 for human GST-tagged FXR after 20 mins by TR-FRET assay
# [3] = Cytotoxicity against HEK293T cells expressing FXR and beta-lactamase genes assessed as inhibition of cell viability at 13.3 uM after 16 hrs by CellTiter-Glo luminescent assay relative to control; assay type: cell-based, HEK-293T; conditions: human, read-out: INH
# Method in brief: (§1)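 Viability run alongside the agonist assay in the same GeneBLAzer FXR HEK 293T cells: 20,000 cells/well in phenol red-free DMEM with 2% charcoal/dextran-treated FBS, 0.5% DMSO, 16 h at 37°C. Cooled 20 min, then CellTiter-Glo added for 20 min in dark; luminescence read.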
# [4] = target: T1, Bile acid receptor (Homo sapiens); assay: Inhibition of GW4064-induced transactivation of FXR (unknown origin) expressed in HEK293T cells at 40 uM after 16 hrs by beta-lactamase reporter gene assay relative to control; assay type: cell-based; conditions: HEK-293T
# [5] = target: T1, Bile acid receptor (Homo sapiens); assay: Antagonist activity at human GST-tagged FXR at 164 nM after 20 mins by TR-FRET assay relative to control
# [6] = target: T1, Bile acid receptor (Homo sapiens); assay: Antagonist activity at human GST-tagged FXR at 1.5 uM after 20 mins by TR-FRET assay relative to control
# [7] = Cytotoxicity against HEK293T cells expressing FXR and beta-lactamase genes assessed as inhibition of cell viability at 40 uM after 16 hrs by CellTiter-Glo luminescent assay relative to control; assay type: cell-based, HEK-293T; conditions: human, read-out: INH; method in brief: as §1
# [8] = target: T1, Bile acid receptor (Homo sapiens); assay: Agonist activity at human FXR
# Bile acid receptor [9] = target: T2, Bile acid receptor (Homo sapiens, UniProt Q96RI1); assay: Antagonist activity at human GST-tagged FXR after 20 mins by TR-FRET assay
# T2 sequence (Q96RI1 whole entry): T1 sequence (whole entry)
# Bile acid receptor [10] = target: T2, Bile acid receptor; assay: Inhibition of GW4064-induced transactivation of FXR (unknown origin) expressed in HEK293T cells after 16 hrs by beta-lactamase reporter gene assay; assay type: cell-based, HEK-293T
# [11] = target: T1, Bile acid receptor (Homo sapiens); conditions: 4.44 uM
# [12] = target: T1, Bile acid receptor (Homo sapiens); assay: Inhibition of GW4064-induced transactivation of FXR (unknown origin) expressed in HEK293T cells at 1 uM after 16 hrs by beta-lactamase reporter gene assay relative to control; assay type: cell-based; conditions: HEK-293T
# [13] = target: T1, Bile acid receptor (Homo sapiens); assay: Inhibition of GW4064-induced transactivation of FXR (unknown origin) expressed in HEK293T cells at 20 uM after 16 hrs by beta-lactamase reporter gene assay relative to control; assay type: cell-based; conditions: HEK-293T
# [14] = target: T1, Bile acid receptor (Homo sapiens); assay: Antagonist activity at human GST-tagged FXR at 40 uM after 20 mins by TR-FRET assay relative to control
# [15] = target: T1, Bile acid receptor (Homo sapiens); assay: Ratio of E16 IC50 to compound IC50 for transactivation of FXR (unknown origin) expressed in HEK293T cells after 16 hrs by beta-lactamase reporter gene assay; assay type: cell-based; conditions: HEK-293T
# [16] = target: T1, Bile acid receptor (Homo sapiens); assay: Antagonist activity at human GST-tagged FXR at 1.48 uM after 20 mins by TR-FRET assay relative to control
# [17] = Cytotoxicity against HEK293T cells expressing FXR and beta-lactamase genes assessed as inhibition of cell viability at 4.4 uM after 16 hrs by CellTiter-Glo luminescent assay relative to control; assay type: cell-based, HEK-293T; conditions: human, read-out: INH; method in brief: as §1
compound,measurement,setting,value
Cc1ccc(-c2nn(-c3nc4ccccc4s3)cc2C(=O)Nc2ccc(C)c(S(=O)(=O)N3CCOCC3)c2)cc1,Activity,[1],inactive
same,Ratio IC50,[2],3
same,"cytotoxicity at 16 h, 13.3 µM",[3],11.5%
same,inhibition,[4],79.1%
same,inhibition,[5],102%
Cc1ccc(-c2nn(CC3CC3)cc2C(=O)Nc2ccc(C)c(S(=O)(=O)N3CCOCC3)c2)cc1,Activity,[1],inactive
same,inhibition,[6],105%
same,inhibition,[4],100%
same,"cytotoxicity at 16 h, 40 µM",[7],< 5%
O=C(Nc1cccc(S(=O)(=O)N2CCOCC2)c1)c1cn(-c2ccccc2)nc1-c1cccnc1,Activity,[8],inactive
same,IC50,Bile acid receptor [9],1300 nM
same,IC50,Bile acid receptor [10],10.8 µM
same,inhibition,[4],82.3%
same,"cytotoxicity at 16 h, 40 µM",[7],< 5%
same,inhibition,[11],90.4%
COc1cccc(Cn2cc(C(=O)N(C)c3ccc(C)c(S(=O)(=O)N4CCOCC4)c3)c(C(C)C)n2)c1,inhibition,[12],inactive
same,inhibition,[13],2.4%
same,Activity,[1],inactive
same,inhibition,[14],80.3%
same,"cytotoxicity at 16 h, 40 µM",[7],13.5%
COc1cccc(Cn2cc(C(=O)Nc3ccc(C)c(S(=O)(=O)N4CCOCC4)c3)c(-c3ccc(C)cc3)n2)c1,Activity,[1],inactive
same,Ratio IC50,[15],4.59
same,Ratio IC50,[2],5.26
same,inhibition,[4],98.9%
same,inhibition,[5],130%
same,"cytotoxicity at 16 h, 40 µM",[7],< 5%
COc1cccc(Cn2cc(CNc3ccc(C)c(S(=O)(=O)N4CCOCC4)c3)c(-c3cccc(OC)c3)n2)c1,inhibition,[16],39.8%
same,inhibition,[12],inactive
same,Activity,[1],inactive
same,inhibition,[4],3.1%
same,"cytotoxicity at 16 h, 40 µM",[7],< 5%
CCCCn1cc(C(=O)Nc2ccc(C)c(S(=O)(=O)N3CCOCC3)c2)c(-c2ccc(C)cc2)n1,"cytotoxicity at 16 h, 4.4 µM",[17],10.3%
same,inhibition,[13],97.9%
same,Activity,[1],inactive
same,inhibition,[6],130%
CCN(CC)S(=O)(=O)c1cc(NC(=O)c2cnn(-c3cccnc3)c2)ccc1C,inhibition,[16],23%
same,Activity,[8],inactive
same,inhibition,[4],24%
same,"cytotoxicity at 16 h, 40 µM",[7],10.3%
